Test results published in ChEMBL document CHEMBL3352472, “Discovery of 4-aryl-7-hydroxyindoline-based P2Y1 antagonists as novel antiplatelet agents” (J Med Chem, 2014).

Experiments:
P2Y purinoceptor 1 = P2Y purinoceptor 1 (Homo sapiens, UniProt P47900); experiment: Antagonist activity at P2Y1 receptor in washed human platelets assessed as 1 uM 2-methylthio-ADP-induced calcium flux by FLIPR assay; assay type: functional
[1] = Metabolic stability in human liver microsomes assessed as compound remaining at 0.5 uM after 10 mins; assay type: ADME; conditions: read-out: Stability
Outline: (§1)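 Compound at 0.5 μM incubated 10 min with 1 mg/mL human, rat or mouse liver microsomes; percentage of parent remaining reported.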

[2] = Metabolic stability in rat liver microsomes assessed as compound remaining at 0.5 uM after 10 mins; assay type: ADME; conditions: read-out: Stability; outline: as §1
[3] = Metabolic stability in mouse liver microsomes assessed as compound remaining at 0.5 uM after 10 mins; assay type: ADME; conditions: read-out: Stability; outline: as §1

P2Y purinoceptor 1, sequence (P47900 whole entry): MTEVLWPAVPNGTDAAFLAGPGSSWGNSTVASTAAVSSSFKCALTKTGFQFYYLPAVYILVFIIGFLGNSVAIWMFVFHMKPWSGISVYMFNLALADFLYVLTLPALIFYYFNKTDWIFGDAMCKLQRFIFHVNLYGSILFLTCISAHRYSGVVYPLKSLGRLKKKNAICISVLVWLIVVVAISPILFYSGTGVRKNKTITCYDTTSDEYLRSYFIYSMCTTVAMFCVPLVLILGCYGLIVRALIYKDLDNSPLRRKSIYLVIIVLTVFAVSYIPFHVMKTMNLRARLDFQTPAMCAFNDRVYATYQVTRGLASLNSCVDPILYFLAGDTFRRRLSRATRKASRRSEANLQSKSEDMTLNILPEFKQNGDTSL

IC50 (P2Y purinoceptor 1) [nM]	remaining at 10 min, 0.5 µM [1] [%]	remaining at 10 min, 0.5 µM [2] [%]	remaining at 10 min, 0.5 µM [3] [%]	SMILES
1.51	96	94	89	CC1(C)CN(c2ccccc2NC(=O)Nc2ccc(OC(F)(F)F)cc2)c2c(O)ccc(-c3ccc(C(F)(F)F)cc3)c21
0.37	76	67	48	CC1(C)CN(c2ccccc2NC(=O)Nc2ccc(OC(F)(F)F)cc2)c2c(O)ccc(-c3ccccc3)c21
0.45	80	71	66	CC1(C)CN(c2ccccc2NC(=O)Nc2ccc(OC(F)(F)F)cc2)c2c(O)c(F)cc(-c3ccc(F)cc3)c21
0.03	80	0	75	CC1(C)CN(c2ccccc2NC(=O)Nc2csc(Cl)n2)c2c(O)ccc(-c3ccc(F)cc3)c21
0.15	67	59	56	CC1(C)CN(c2ccccc2NC(=O)Nc2ccc(OC(F)(F)F)cc2)c2c(O)ccc(-c3cccc(F)c3)c21
0.05	47	14	54	CCOC(=O)C1(C)CN(c2ccccc2NC(=O)Nc2nc3ccc(Cl)nc3s2)c2c(O)ccc(Cl)c21 (centres undefined)
2.3	92	79	88	CC1(C)CN(c2ccccc2NC(=O)Nc2ccc(OC(F)(F)F)cc2)c2c(O)cc(F)c(-c3ccc(Cl)s3)c21
0.37	62	54	48	CC1(C)CN(c2ccccc2NC(=O)Nc2ccc(OC(F)(F)F)cc2)c2c(O)ccc(-c3ccccc3F)c21
0.51	68	69	73	CC1(C)CN(c2ccccc2NC(=O)Nc2ccc(OC(F)(F)F)cc2)c2c(O)cc(F)c(-c3ccc(C(F)(F)F)nc3)c21
0.04	45	34	52	CC(C)(C)CN1CCCC1c1ccc(NC(=O)Nc2ccccc2N2CC(C)(C)c3c(-c4ccc(F)cc4)ccc(O)c32)cc1 (centres undefined)
0.57	63	59	64	CC1(C)CN(c2ccccc2NC(=O)Nc2ccc(OC(F)(F)F)cc2)c2c(O)ccc(-c3cc(F)cc(F)c3)c21
0.13	84	83	78	CC1(C)CN(c2ccccc2NC(=O)Nc2ccc(OC(F)(F)F)cc2)c2c(O)ccc(-c3ccc(Cl)cc3)c21
1.96	79	58	66	CC1(CC(F)(F)F)CN(c2ccccc2NC(=O)Nc2ccc(OC(F)(F)F)cc2)c2c(O)ccc(Cl)c21 (centres undefined)
0.52	81	72	79	CC1(C)CN(c2ccccc2NC(=O)Nc2ccc(OC(F)(F)F)cc2)c2c(O)ccc(-c3ccc(F)cc3F)c21
0.09				CCOC(=O)C1(C)CN(c2ccccc2NC(=O)Nc2ccc(OC(F)(F)F)cc2)c2c(O)ccc(Cl)c21 (centres undefined)
0.14				CC1(C)CN(c2ccccc2NC(=O)Nc2nc3ccc(Cl)nc3s2)c2c(O)ccc(Cl)c21
	77	83	67	CC1(C)CN(c2ccccc2NC(=O)Nc2ccc(OC(F)(F)F)cc2)c2c(O)cc(F)c(-c3cnc(Cl)cn3)c21
	88	100	80	CC1(C)CN(c2ccccc2NC(=O)Nc2ccc(OC(F)(F)F)cc2)c2c(O)c(F)cc(-c3ccc(Cl)cc3)c21
